From ChEMBL document CHEMBL1177699, “Identification and functional characterization of a stable, centrally active derivative of the neurotensin (8-13) fragment as a potential first-in-class analgesic” (J Med Chem, 2010)
Numbered stars: 1 amine (or outer) side, 2 acyl side, 3 side chain; on linkers, the order of the positions; unused ones are H or OH. Square brackets hold non-standard residues; d marks the D form. Peptide text beside a SMILES is read from it. * marks the point of attachment. Hexanoyl(6-NMe3+) = C[N+](C)(C)CCCCCC(=O)*; Pentanoyl(5-guanidino) = NC(N)=NCCCCC(=O)*; Ava(2S-Me) = C[C@@H](CCCN[*:1])C(=O)[*:2]; X30 = C[C@@H](CCCCC[N+](C)(C)C)C(=O)*; X21 = CC/N=C(\NCC)NCCC[C@H](C)C(=O)*; X27 = C[C@@H](CCCN1CCN(C)C1=N)C(=O)*; X9 = C[C@@H](CCCC[N+](C)(C)C)C(=O)*; X28 = C/N=C(\NC)NCCC[C@H](C)C(=O)*; NMe5Ava = CN(CCCCC(=O)[*:2])[*:1]; X25 = C[C@@H](CCCNC1=NCCN1)C(=O)*; X10 = C[C@@H](CCCCCN(C)C)C(=O)*; X14 = CNC(=N)NCCC[C@H](C)C(=O)*; X8 = C[C@@H](CCCNC(=N)N)C(=O)*; X13 = CC/N=C(\NCC)NCCCCC(=O)*; X32 = C[N+](C)(C)CCCCCCC(=O)*; Tle = CC(C)(C)[C@H](N)C(=O)O; X5 = CCN1CCN(CCCCC(=O)*)C1=N; X11 = C[C@@H](CCCCCN)C(=O)*; X12 = CNCCCCC[C@H](C)C(=O)*; X22 = C[N+](C)(C)CCCCC(=O)*; X15 = O=C(CCCCNC1=NCCCN1)*; X24 = C[C@@H](CCCCN)C(=O)*; X26 = CNCCCC[C@H](C)C(=O)*; X7 = C/N=C(\NC)NCCCCC(=O)*; X18 = N=C1NCCN1CCCCC(=O)*; X2 = O=C(CCCCNC1=NCCN1)*; X20 = CNC(=N)NCCCCC(=O)*; X3 = CNCCC[C@H](C)C(=O)*; X16 = CN(C)CCCCCCC(=O)*; X19 = CN(C)CCCCC(=O)*; Ahp = NCCCCCCC(=O)O; X29 = CNCCCCCC(=O)*; X6 = CNCCCCCCC(=O)*; Ahx = NCCCCCC(=O)O; Ava = NCCCCC(=O)O

Tests used:
Rattus norvegicus [1] = test: Analgesic activity in ip dosed Sprague-Dawley rat assessed as paw withdrawal latency by hot plate assay; format: functional
Summary of the method: (§1)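 Male Sprague-Dawley rats (240–280 g), 10 mg/kg i.p. (morphine 5 mg/kg, saline controls). Hotplate held at 53.0±0.2°C; latency to hind-paw lift, nibble or shake at serial time points, 30 s cut-off. %MPE from pre- and post-drug latencies; endpoints are maximal %MPE, duration at 100% MPE and area under the response curve. n ≥ 6.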

Rattus norvegicus [2] = test: Analgesic activity in Sprague-Dawley rat assessed as maximal possible effect paw at 10 mg/kg, ip by hot plate assay; format: functional; conditions: route intraperitoneal; summary of the method: as §1

Row | SMILES | Duration at 100% MPE (Rattus norvegicus [1]) [min] | MPE (Rattus norvegicus [2]) [%]
1 | CC(C)C[C@H](NC(=O)[C@@H](NC(=O)[C@H](Cc1ccc(O)cc1)NC(=O)[C@@H]1CCCN1C(=O)[C@H](CCCNC(=N)N)NC(=O)CCCCCC[N+](C)(C)C)C(C)(C)C)C(=O)O.[Cl-] (X32-RPY[Tle]L-OH) | 0 | 55.7
2 | CNCCCCCC(=O)N[C@@H](CCCNC(=N)N)C(=O)N1CCC[C@H]1C(=O)N[C@@H](Cc1ccc(O)cc1)C(=O)N[C@H](C(=O)N[C@@H](CC(C)C)C(=O)O)C(C)(C)C (X29-RPY[Tle]L-OH) | 30 | 100
3 | CC(C)C[C@H](NC(=O)[C@@H](NC(=O)[C@H](Cc1ccc(O)cc1)NC(=O)[C@@H]1CCCN1C(=O)[C@H](CCCNC(=N)N)NC(=O)[C@@H](C)CCCCCN)C(C)(C)C)C(=O)O (X11-RPY[Tle]L-OH) | 45 | 100
4 | CC(C)C[C@H](NC(=O)[C@@H](NC(=O)[C@H](Cc1ccc(O)cc1)NC(=O)[C@@H]1CCCN1C(=O)[C@H](CCCNC(=N)N)NC(=O)CCCCN1CCNC1=N)C(C)(C)C)C(=O)O (X18-RPY[Tle]L-OH) | 0 | 82.8
5 | C/N=C(\NC)NCCC[C@H](C)C(=O)N[C@@H](CCCNC(=N)N)C(=O)N1CCC[C@H]1C(=O)N[C@@H](Cc1ccc(O)cc1)C(=O)N[C@H](C(=O)N[C@@H](CC(C)C)C(=O)O)C(C)(C)C (X28-RPY[Tle]L-OH) | 0 | 63.3
6 | CC(C)C[C@H](NC(=O)[C@@H](NC(=O)[C@H](Cc1ccc(O)cc1)NC(=O)[C@@H]1CCCN1C(=O)[C@H](CCCNC(=N)N)NC(=O)CCCCN)C(C)(C)C)C(=O)O (H-[Ava]RPY[Tle]L-OH) | 0 | 51.69
7 | CC(C)C[C@H](NC(=O)[C@@H](NC(=O)[C@H](Cc1ccc(O)cc1)NC(=O)[C@@H]1CCCN1C(=O)[C@H](CCCNC(=N)N)NC(=O)[C@@H](C)CCCCC[N+](C)(C)C)C(C)(C)C)C(=O)O.[Cl-] (X30-RPY[Tle]L-OH) | 0 | 19.9
8 | CC(C)C[C@H](NC(=O)[C@@H](NC(=O)[C@H](Cc1ccc(O)cc1)NC(=O)[C@@H]1CCCN1C(=O)[C@H](CCCNC(=N)N)NC(=O)CCCCCCN)C(C)(C)C)C(=O)O (H-[Ahp]RPY[Tle]L-OH) | 60 | 100
9 | C/N=C(\NC)NCCCCC(=O)N[C@@H](CCCNC(=N)N)C(=O)N1CCC[C@H]1C(=O)N[C@@H](Cc1ccc(O)cc1)C(=O)N[C@H](C(=O)N[C@@H](CC(C)C)C(=O)O)C(C)(C)C (X7-RPY[Tle]L-OH) | 0 | 92.28
10 | CC(C)C[C@H](NC(=O)[C@@H](NC(=O)[C@H](Cc1ccc(O)cc1)NC(=O)[C@@H]1CCCN1C(=O)[C@H](CCCNC(=N)N)NC(=O)[C@@H](C)CCCC[N+](C)(C)C)C(C)(C)C)C(=O)O.[Cl-] (X9-RPY[Tle]L-OH) | 15 | 67.2
11 | CNCCCCC[C@H](C)C(=O)N[C@@H](CCCNC(=N)N)C(=O)N1CCC[C@H]1C(=O)N[C@@H](Cc1ccc(O)cc1)C(=O)N[C@H](C(=O)N[C@@H](CC(C)C)C(=O)O)C(C)(C)C (X12-RPY[Tle]L-OH) | 75 | 100
12 | CC(C)C[C@H](NC(=O)[C@@H](NC(=O)[C@H](Cc1ccc(O)cc1)NC(=O)[C@@H]1CCCN1C(=O)[C@H](CCCNC(=N)N)NC(=O)[C@@H](C)CCCN1CCN(C)C1=N)C(C)(C)C)C(=O)O (X27-RPY[Tle]L-OH) | 0 | 76.07
13 | CC(C)C[C@H](NC(=O)[C@@H](NC(=O)[C@H](Cc1ccc(O)cc1)NC(=O)[C@@H]1CCCN1C(=O)[C@H](CCCNC(=N)N)NC(=O)[C@@H](C)CCCNC1=NCCN1)C(C)(C)C)C(=O)O (X25-RPY[Tle]L-OH) | 0 | 79.31
14 | CC(C)C[C@H](NC(=O)[C@@H](NC(=O)[C@H](Cc1ccc(O)cc1)NC(=O)[C@@H]1CCCN1C(=O)[C@H](CCCNC(=N)N)NC(=O)[C@@H](C)CCCNC(=N)N)C(C)(C)C)C(=O)O (X8-RPY[Tle]L-OH) | 0 | 48.52
15 | CC(C)C[C@H](NC(=O)[C@@H](NC(=O)[C@H](Cc1ccc(O)cc1)NC(=O)[C@@H]1CCCN1C(=O)[C@H](CCCNC(=N)N)NC(=O)CCCCCCN(C)C)C(C)(C)C)C(=O)O (X16-RPY[Tle]L-OH) | 0 | 29
16 | CNCCC[C@H](C)C(=O)N[C@@H](CCCNC(=N)N)C(=O)N1CCC[C@H]1C(=O)N[C@@H](Cc1ccc(O)cc1)C(=O)N[C@H](C(=O)N[C@@H](CC(C)C)C(=O)O)C(C)(C)C (X3-RPY[Tle]L-OH) | 0 | 82.4
17 | CC(C)C[C@H](NC(=O)[C@@H](NC(=O)[C@H](Cc1ccc(O)cc1)NC(=O)[C@@H]1CCCN1C(=O)[C@H](CCCNC(=N)N)NC(=O)CCCCC[N+](C)(C)C)C(C)(C)C)C(=O)O.[Cl-] ({Hexanoyl(6-NMe3+)}-RPY[Tle]L-OH) | 0 | 84

Row | SMILES | Duration at 100% MPE (Rattus norvegicus [1]) [min] | MPE (Rattus norvegicus [2]) [%]
18 | CC/N=C(\NCC)NCCC[C@H](C)C(=O)N[C@@H](CCCNC(=N)N)C(=O)N1CCC[C@H]1C(=O)N[C@@H](Cc1ccc(O)cc1)C(=O)N[C@H](C(=O)N[C@@H](CC(C)C)C(=O)O)C(C)(C)C (X21-RPY[Tle]L-OH) | 0 | 10
19 | CC(C)C[C@H](NC(=O)[C@@H](NC(=O)[C@H](Cc1ccc(O)cc1)NC(=O)[C@@H]1CCCN1C(=O)[C@H](CCCNC(=N)N)NC(=O)CCCC[N+](C)(C)C)C(C)(C)C)C(=O)O.[Cl-] (X22-RPY[Tle]L-OH) | 60 | 100
20 | CC(C)C[C@H](NC(=O)[C@@H](NC(=O)[C@H](Cc1ccc(O)cc1)NC(=O)[C@@H]1CCCN1C(=O)[C@H](CCCNC(=N)N)NC(=O)CCCCN(C)C)C(C)(C)C)C(=O)O (X19-RPY[Tle]L-OH) | 90 | 100
21 | CC(C)C[C@H](NC(=O)[C@@H](NC(=O)[C@H](Cc1ccc(O)cc1)NC(=O)[C@@H]1CCCN1C(=O)[C@H](CCCNC(=N)N)NC(=O)CCCCNC1=NCCN1)C(C)(C)C)C(=O)O (X2-RPY[Tle]L-OH) | 0 | 76.4
22 | CC(C)C[C@H](NC(=O)[C@@H](NC(=O)[C@H](Cc1ccc(O)cc1)NC(=O)[C@@H]1CCCN1C(=O)[C@H](CCCNC(=N)N)NC(=O)[C@@H](C)CCCCCN(C)C)C(C)(C)C)C(=O)O (X10-RPY[Tle]L-OH) | 0 | 60.94
23 | CCN1CCN(CCCCC(=O)N[C@@H](CCCNC(=N)N)C(=O)N2CCC[C@H]2C(=O)N[C@@H](Cc2ccc(O)cc2)C(=O)N[C@H](C(=O)N[C@@H](CC(C)C)C(=O)O)C(C)(C)C)C1=N (X5-RPY[Tle]L-OH) | 0 | 80.48
24 | CC(C)C[C@H](NC(=O)[C@@H](NC(=O)[C@H](Cc1ccc(O)cc1)NC(=O)[C@@H]1CCCN1C(=O)[C@H](CCCNC(=N)N)NC(=O)CCCCNC(=N)N)C(C)(C)C)C(=O)O ({Pentanoyl(5-guanidino)}-RPY[Tle]L-OH) | 0 | 50.86
25 | CC(C)C[C@H](NC(=O)[C@@H](NC(=O)[C@H](Cc1ccc(O)cc1)NC(=O)[C@@H]1CCCN1C(=O)[C@H](CCCNC(=N)N)NC(=O)CCCCNC1=NCCCN1)C(C)(C)C)C(=O)O (X15-RPY[Tle]L-OH) | 0 | 79.62
26 | CC(C)C[C@H](NC(=O)[C@@H](NC(=O)[C@H](Cc1ccc(O)cc1)NC(=O)[C@@H]1CCCN1C(=O)[C@H](CCCNC(=N)N)NC(=O)CCCCCN)C(C)(C)C)C(=O)O (H-[Ahx]RPY[Tle]L-OH) | 0 | 48
27 | CNCCCCCCC(=O)N[C@@H](CCCNC(=N)N)C(=O)N1CCC[C@H]1C(=O)N[C@@H](Cc1ccc(O)cc1)C(=O)N[C@H](C(=O)N[C@@H](CC(C)C)C(=O)O)C(C)(C)C (X6-RPY[Tle]L-OH) | 0 | 59.32
28 | CNCCCCC(=O)N[C@@H](CCCNC(=N)N)C(=O)N1CCC[C@H]1C(=O)N[C@@H](Cc1ccc(O)cc1)C(=O)N[C@H](C(=O)N[C@@H](CC(C)C)C(=O)O)C(C)(C)C (NMe5Ava-RPY[Tle]L-OH) | 120 | 100
29 | CC(C)C[C@H](NC(=O)[C@@H](NC(=O)[C@H](Cc1ccc(O)cc1)NC(=O)[C@@H]1CCCN1C(=O)[C@H](CCCNC(=N)N)NC(=O)[C@@H](C)CCCN)C(C)(C)C)C(=O)O ({Ava(2S-Me)}-RPY[Tle]L-OH) | 0 | 89.4
30 | CNCCCC[C@H](C)C(=O)N[C@@H](CCCNC(=N)N)C(=O)N1CCC[C@H]1C(=O)N[C@@H](Cc1ccc(O)cc1)C(=O)N[C@H](C(=O)N[C@@H](CC(C)C)C(=O)O)C(C)(C)C (X26-RPY[Tle]L-OH) | 0 | 55.8
31 | CC(C)C[C@H](NC(=O)[C@@H](NC(=O)[C@H](Cc1ccc(O)cc1)NC(=O)[C@@H]1CCCN1C(=O)[C@H](CCCNC(=N)N)NC(=O)[C@@H](C)CCCCN)C(C)(C)C)C(=O)O (X24-RPY[Tle]L-OH) | 0 | 86
32 | CNC(=N)NCCC[C@H](C)C(=O)N[C@@H](CCCNC(=N)N)C(=O)N1CCC[C@H]1C(=O)N[C@@H](Cc1ccc(O)cc1)C(=O)N[C@H](C(=O)N[C@@H](CC(C)C)C(=O)O)C(C)(C)C (X14-RPY[Tle]L-OH) | 75 | 100
33 | CC/N=C(\NCC)NCCCCC(=O)N[C@@H](CCCNC(=N)N)C(=O)N1CCC[C@H]1C(=O)N[C@@H](Cc1ccc(O)cc1)C(=O)N[C@H](C(=O)N[C@@H](CC(C)C)C(=O)O)C(C)(C)C (X13-RPY[Tle]L-OH) | 15 | 95.68
34 | CNC(=N)NCCCCC(=O)N[C@@H](CCCNC(=N)N)C(=O)N1CCC[C@H]1C(=O)N[C@@H](Cc1ccc(O)cc1)C(=O)N[C@H](C(=O)N[C@@H](CC(C)C)C(=O)O)C(C)(C)C (X20-RPY[Tle]L-OH) | 75 | 100
